Results reported in ChEMBL document CHEMBL3244193, “Design of species- or isozyme-specific enzyme inhibitors. 3. Species and isozymic differences between mammalian and bacterial adenylate kinases in substituent tolerance in an enzyme-substrate complex” (J Med Chem, 1979).

How the values were obtained:
[1] = tested on: O=C(CI)NCCCCCNc1ncnc2c1ncn2[C@@H]1O[C@H](COP(=O)(O)OP(=O)(O)OP(=O)(O)O)[C@@H](O)[C@H]1O; assay: (§1) Activity of Sprague-Dawley rat liver adenylate kinase 2 by Lineweaver-Burk plot analysis
Procedure, shortened: (§2)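 Substrate kinetics in a pyruvate kinase/lactate dehydrogenase-coupled assay: 0.1 M Tris-HCl pH 7.6, 2 mM MgSO4, 0.12 M KCl, 0.3 mM PEP, 0.38 mM NADH, 0.25 mM AMP. A340 change over 5 min at 23 °C. Derivatives screened first at ca. 0.8 mM. Five or more substrate levels; KM and Vmax (relative to ATP) taken from linear Lineweaver-Burk plots.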

[2] = tested on: Nc1ncnc2c1ncn2[C@@H]1O[C@H](COP(=O)(O)OP(=O)(O)OP(=O)(O)O)[C@@H](O)[C@H]1O; assay: as §1; procedure, shortened: as §2
[3] = tested on: CSc1nc2c(N)ncnc2n1[C@@H]1O[C@H](COP(=O)(O)OP(=O)(O)OP(=O)(O)O)[C@@H](O)[C@H]1O; assay: as §1; procedure, shortened: as §2
[4] = tested on: CCCSc1nc2c(N)ncnc2n1[C@@H]1O[C@H](COP(=O)(O)OP(=O)(O)OP(=O)(O)O)[C@@H](O)[C@H]1O; assay: as §1; procedure, shortened: as §2
[5] = tested on: O=C(CI)NCCCCCNc1ncnc2c1ncn2[C@@H]1O[C@H](COP(=O)(O)OP(=O)(O)OP(=O)(O)O)[C@@H](O)[C@H]1O; assay: (§3) Activity of Sprague-Dawley rat liver adenylate kinase 2 by Lineweaver-Burk plot analysis relative to ATP; procedure, shortened: as §2
[6] = tested on: Nc1ncnc2c1ncn2[C@@H]1O[C@H](COP(=O)(O)OP(=O)(O)OP(=O)(O)O)[C@@H](O)[C@H]1O; assay: as §3; procedure, shortened: as §2
[7] = tested on: CSc1nc2c(N)ncnc2n1[C@@H]1O[C@H](COP(=O)(O)OP(=O)(O)OP(=O)(O)O)[C@@H](O)[C@H]1O; assay: as §3; procedure, shortened: as §2
[8] = tested on: CCCSc1nc2c(N)ncnc2n1[C@@H]1O[C@H](COP(=O)(O)OP(=O)(O)OP(=O)(O)O)[C@@H](O)[C@H]1O; assay: as §3; procedure, shortened: as §2
Escherichia coli [9] = assay: Activity of Escherichia coli adenylate kinase by Lineweaver-Burk plot analysis relative to ATP; procedure, shortened: as §2
Escherichia coli [10] = assay: Activity of Escherichia coli adenylate kinase by Lineweaver-Burk plot analysis; procedure, shortened: as §2

“Adenylate kinase 2, mitochondrial (Rattus norvegicus) (from UniProt P29410)” was tested, and the Km [1] was 1000 µM, the Km [2] was 90 µM and the Km [3] was 180 µM. For the same molecule, the Km [4] was 60 µM, the Vmax [5] was 21% and the Vmax [6] was 100%. It also gave a Vmax [7] of 5% and a Vmax [8] of 15.7%.
In the case of `O=C(CI)NCCCCNc1ncnc2c1ncn2[C@@H]1O[C@H](COP(=O)(O)OP(=O)(O)OP(=O)(O)O)[C@@H](O)[C@H]1O`, the Km (Escherichia coli [9]) is reported as 2500 µM and the Vmax (Escherichia coli [10]) is reported as 0.12%.
`Nc1ncnc2c1ncn2[C@@H]1O[C@H](COP(=O)(O)OP(=O)(O)OP(=O)(O)O)[C@@H](O)[C@H]1O` showed a Vmax (Escherichia coli [9]) of 0.06%.
